Results on 16 compounds are retold here after ChEMBL document CHEMBL3232712, “Antineoplastic agents. 595. Structural modifications of betulin and the X-ray crystal structure of an unusual betulin amine dimer” (2014).

≈ marks a conversion by molar mass, not a printed value.

Common to all, as to assay type: functional
One experiment has as its system NCI-H460. Briefly: Cytotoxicity against human NCI-H460 cells after 48 hrs by SRB assay. As to conditions: NCI-H460, 48 h. An outline of the steps: (§1)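 Human tumour lines in RPMI1640 with 5% fetal bovine serum, trypsinized and counted by hemacytometer, seeded in 96-well plates and allowed 24 h before serial compound dilutions were added. After 48 h exposure, cells were fixed with trichloroacetic acid and stained with sulforhodamine B, and optical density was read. GI50 was taken as the concentration halving net protein increase.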

A short description of experiment [1]: Cytotoxicity against human BxPC3 cells after 48 hrs by SRB assay. The note with it: BXPC-3, 48 h. An outline of the steps: as §1
In the next experiment the test system is SF-268. In words: Cytotoxicity against human SF268 cells after 48 hrs by SRB assay. The note with it: SF-268, 48 h. The procedure, abridged: as §1
The subject of another experiment is P388. Briefly: Cytotoxicity against mouse P388 cells after 48 hrs. As to conditions: P388, 48 h, read-out: ED50 (the source's name). The procedure, abridged: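 Murine P388 leukemia cells, counted by Coulter counter, were grown 24 h in Fisher medium with 10% horse serum, then exposed 48 h to serial compound dilutions. Cell numbers were determined with a Coulter particle counter, and ED50 was calculated for growth inhibition.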

The subject of another experiment is DU-145. Briefly: Cytotoxicity against human DU145 cells after 48 hrs by SRB assay. As to conditions: DU-145, 48 h. The procedure, abridged:
as §1

Another experiment concerns MCF7. In words: Cytotoxicity against human MCF7 cells after 48 hrs by SRB assay. The note with it: MCF7, 48 h. The procedure, abridged:
as §1

Experiment [2] is described as follows: Cytotoxicity against human KM20L2 cells after 48 hrs by SRB assay. The note with it: KM-20L2, 48 h. An outline of the steps: as §1

`C=C(C)[C@@H]1CC[C@]2(COC(C)=O)CC[C@]3(C)[C@H](CC[C@@H]4[C@@]5(C)C=C(N)C(=O)C(C)(C)[C@@H]5CC[C@]43C)[C@@H]12`: the GI50 was over 10 µg/mL in the experiment with NCI-H460; 7.9 µg/mL (≈ 15.9 µM) in experiment [1]; over 10 µg/mL in the experiment with SF-268; over 10 µg/mL in the experiment on DU-145; over 10 µg/mL in the experiment with MCF7; over 10 µg/mL in experiment [2]. For the same compound, the EC50 with P388 was over 10 µg/mL.
Consider `CC1(C)CC[C@]23CC[C@]4(C)[C@H](CC[C@@H]5[C@@]6(C)CC(N=[N+]=[N-])C(=O)C(C)(C)[C@@H]6CC[C@]54C)[C@H]2[C@H]1OC3` (some centres not stated), for which the GI50 in the experiment on NCI-H460 is 3.8 µg/mL (≈ 7.89 µM); in experiment [1], 3.1 µg/mL (≈ 6.44 µM); in the experiment with SF-268 it was 8.7 µg/mL (≈ 18.1 µM); in the experiment with DU-145, 4.5 µg/mL (≈ 9.34 µM); with MCF7, 4.7 µg/mL (≈ 9.76 µM); in experiment [2], 7.9 µg/mL (≈ 16.4 µM).
With `C=C(C)[C@@H]1CC[C@]2(CO)CC[C@]3(C)[C@H](CC[C@@H]4[C@@]5(C)CC[C@H](O)C(C)(C)[C@@H]5CC[C@]43C)[C@@H]12` [BETULIN], the GI50 with NCI-H460 is 7.4 µg/mL (≈ 16.7 µM); in experiment [1] it was 9.3 µg/mL (≈ 21 µM); in the experiment with SF-268, over 10 µg/mL; with DU-145, over 10 µg/mL; with MCF7 it was over 10 µg/mL; in experiment [2], over 10 µg/mL.
`C=C(C)[C@@H]1CC[C@]2(COC(C)=O)CC[C@]3(C)[C@H](CC[C@@H]4[C@@]5(C)C[C@H](Br)C(=O)C(C)(C)[C@@H]5CC[C@]43C)[C@@H]12`: the GI50 in the experiment with NCI-H460 stood at 2.8 µg/mL (≈ 4.99 µM); in experiment [1] it was 3.4 µg/mL (≈ 6.05 µM); with SF-268, 3.4 µg/mL (≈ 6.05 µM); in the experiment on DU-145, 6.1 µg/mL (≈ 10.9 µM); with MCF7 it was 3.2 µg/mL (≈ 5.7 µM); in experiment [2], 4.4 µg/mL (≈ 7.83 µM). Also, the EC50 in the experiment with P388 was over 10 µg/mL.
With `CC1(C)CC[C@]23CC[C@]4(C)[C@H](CC[C@@H]5[C@@]6(C)CCC(=O)C(C)(C)[C@@H]6CC[C@]54C)[C@H]2[C@H]1OC3`, the GI50 (in the experiment on NCI-H460; in experiment [1]; with SF-268; in the experiment with DU-145; in the experiment on MCF7; in experiment [2]) was over 10 µg/mL throughout.
As to `CC1(C)CC[C@]23CC[C@]4(C)[C@H](CC[C@@H]5[C@@]6(C)C=C(O)C(=O)C(C)(C)[C@@H]6CC[C@]54C)[C@H]2[C@H]1OC3`, the GI50 in the experiment on NCI-H460 is 8.8 µg/mL (≈ 19.4 µM); in experiment [1], over 10 µg/mL; with SF-268, over 10 µg/mL; in the experiment with DU-145 it was 9.3 µg/mL (≈ 20.5 µM); with MCF7, 7.1 µg/mL (≈ 15.6 µM); in experiment [2], 8 µg/mL (≈ 17.6 µM).
Consider `C=C(C)[C@@H]1CC[C@]2(COC(C)=O)CC[C@]3(C)[C@H](CC[C@@H]4[C@@]5(C)CC[C@H](O)C(C)(C)[C@@H]5CC[C@]43C)[C@@H]12`, for which the GI50 with NCI-H460 was found to be 2.5 µg/mL (≈ 5.16 µM); in experiment [1] it was 4.1 µg/mL (≈ 8.46 µM); in the experiment on SF-268, 4 µg/mL (≈ 8.25 µM); in the experiment with DU-145, 7.6 µg/mL (≈ 15.7 µM); in the experiment on MCF7, 3 µg/mL (≈ 6.19 µM); in experiment [2] it was 5 µg/mL (≈ 10.3 µM). In addition, the EC50 with P388 amounted to 0.805 µg/mL (≈ 1.66 µM).
Take `C=C(C)[C@@H]1CC[C@]2(CO)CC[C@]3(C)[C@H](CC[C@@H]4[C@@]5(C)CC6=NC(C)(C)N=C6C(C)(C)[C@@H]5CC[C@]43C)[C@@H]12`: the GI50 with NCI-H460 was found to be 2.8 µg/mL (≈ 5.68 µM); in experiment [1] it was 1.9 µg/mL (≈ 3.86 µM); in the experiment on SF-268, 6.9 µg/mL (≈ 14 µM); in the experiment on DU-145, 5.8 µg/mL (≈ 11.8 µM); in the experiment with MCF7, 2 µg/mL (≈ 4.06 µM); in experiment [2], 4.9 µg/mL (≈ 9.94 µM).
In the case of `C=C(C)[C@@H]1CC[C@]2(COC(C)=O)CC[C@]3(C)[C@H](CC[C@@H]4[C@@]5(C)CCC(=O)C(C)(C)[C@@H]5CC[C@]43C)[C@@H]12`, the GI50 with NCI-H460 is 5.2 µg/mL (≈ 10.8 µM); in experiment [1], over 10 µg/mL; in the experiment on SF-268, 10.6 µg/mL (≈ 22 µM); with DU-145, over 10 µg/mL; with MCF7, 8 µg/mL (≈ 16.6 µM); in experiment [2], 12.7 µg/mL (≈ 26.3 µM). Moreover, the EC50 in the experiment on P388 was 0.12 µg/mL (≈ 0.249 µM).
As for `C=C(C)[C@@H]1CC[C@]2(COC(C)=O)CC[C@]3(C)[C@H](CC[C@@H]4[C@@]5(C)C=C(NC6=C[C@]7(C)[C@H]8CC[C@@H]9[C@H]%10[C@H](C(=C)C)CC[C@]%10(COC(C)=O)CC[C@@]9(C)[C@]8(C)CC[C@H]7C(C)(C)C6=O)C(=O)C(C)(C)[C@@H]5CC[C@]43C)[C@@H]12`, the GI50 (with NCI-H460; in experiment [1]; in the experiment with SF-268; in the experiment with DU-145; with MCF7; in experiment [2]) was over 10 µg/mL throughout. For the same compound, the EC50 in the experiment with P388 was over 10 µg/mL.
Turning to `CC1(C)CC[C@]23CC[C@]4(C)[C@H](CC[C@@H]5[C@@]6(C)C=C(NC7=C[C@]8(C)[C@H]9CC[C@@H]%10[C@H]%11[C@H]%12OC[C@@]%11(CCC%12(C)C)CC[C@@]%10(C)[C@]9(C)CC[C@H]8C(C)(C)C7=O)C(=O)C(C)(C)[C@@H]6CC[C@]54C)[C@H]2[C@H]1OC3`, the GI50 (in the experiment with NCI-H460; in experiment [1]; in the experiment with SF-268; with DU-145; in the experiment on MCF7; in experiment [2]) was over 10 µg/mL throughout.
Take `C=C(C)[C@@H]1CC[C@]2(COC(C)=O)CC[C@]3(C)[C@H](CC[C@@H]4[C@@]5(C)CC[C@H](OC(C)=O)C(C)(C)[C@@H]5CC[C@]43C)[C@@H]12` [BETULIN DIACETATE]: the GI50 (with NCI-H460; in experiment [1]; in the experiment with SF-268; with DU-145; in the experiment on MCF7; in experiment [2]) was over 10 µg/mL each time. Besides, the EC50 with P388 came out at 0.806 µg/mL.
With `CC1(C)CC[C@]23CC[C@]4(C)[C@H](CC[C@@H]5[C@@]6(C)C=C(N)C(=O)C(C)(C)[C@@H]6CC[C@]54C)[C@H]2[C@H]1OC3`, the GI50 in the experiment with NCI-H460 is over 10 µg/mL; in experiment [1] it was 10.8 µg/mL (≈ 23.8 µM); in the experiment on SF-268, over 10 µg/mL; in the experiment with DU-145, over 10 µg/mL; in the experiment with MCF7, 11.2 µg/mL (≈ 24.7 µM); in experiment [2] it was over 10 µg/mL.
`CC1(C)CC[C@]23CC[C@]4(C)[C@H](CC[C@@H]5[C@@]6(C)CC(Br)C(=O)C(C)(C)[C@@H]6CC[C@]54C)[C@H]2[C@H]1OC3` (some centres not stated): the concentration for 50% growth inhibition (GI50) was determined as 2.9 µg/mL (≈ 5.58 µM) with NCI-H460; 3.1 µg/mL (≈ 5.97 µM) in experiment [1]; 3.4 µg/mL (≈ 6.54 µM) with SF-268; 6.7 µg/mL (≈ 12.9 µM) in the experiment with DU-145; 5 µg/mL (≈ 9.62 µM) in the experiment on MCF7; 2.7 µg/mL (≈ 5.2 µM) in experiment [2].
For `C=C(C)[C@@H]1CC[C@]2(C(=O)OC)CC[C@]3(C)[C@H](CC[C@@H]4[C@@]5(C)C=C(N6CCOCC6)C(=O)C(C)(C)[C@@H]5CC[C@]43C)[C@@H]12`, the GI50 is 4.4 µg/mL (≈ 7.97 µM) with NCI-H460; 3.9 µg/mL (≈ 7.07 µM) in experiment [1]; over 10 µg/mL in the experiment on SF-268; over 10 µg/mL with DU-145; 6.1 µg/mL (≈ 11.1 µM) with MCF7; over 10 µg/mL in experiment [2].
For the compound `C=C(C)[C@@H]1CC[C@]2(COC(C)=O)CC[C@]3(C)[C@H](CC[C@@H]4[C@@]5(C)CC6=NC(C)(C)N=C6C(C)(C)[C@@H]5CC[C@]43C)[C@@H]12`, the concentration for 50% growth inhibition (GI50) with NCI-H460 is over 10 µg/mL; in experiment [1], 14.5 µg/mL (≈ 27.1 µM); in the experiment with SF-268, over 10 µg/mL; in the experiment on DU-145, over 10 µg/mL; in the experiment with MCF7, 11.2 µg/mL (≈ 20.9 µM); in experiment [2], over 10 µg/mL.
